Assay results reported in publication PMC7069794 (Hepatology (Baltimore, Md.), 2020).

Tests used:
[1] = tested on: Paneth cells / intestinal crypts of WT mice; experiment: acute zinc deprivation by dithizone in mice; format: in vivo; conditions: dithizone 75 mg/kg i.p., 6 h
In short: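 Male WT mice received dithizone at 75 mg/kg i.p., and intestines were collected 6 h later. Small-intestinal crypts were isolated for imaging and bacterial killing, and ileal Defa5 and Lyz1 mRNA was measured relative to untreated mice, n=6. Data are mean±SD, compared by t-test, rank-sum or ANOVA as appropriate (P<0.05).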

[2] = tested on: pair-fed and alcohol-fed mice; experiment: LPS injection 4 hours before finishing chronic feeding in mice; format: in vivo; conditions: LPS 4 mg/kg i.p., n=6
In short: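 Male mice, 12 weeks old, were fed ethanol-containing Lieber-DeCarli liquid diet (alcohol-fed) or isocaloric control liquid diet (pair-fed) for 8 wk. A single LPS dose of 4 mg/kg was given i.p. 4 h before the end of feeding. Read-out was relative hepatic Lcn2 and Cxcl1 mRNA, n=6. Data are mean±SD, compared by t-test or one-way ANOVA with Newman-Keuls post hoc test (P<0.05).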

[3] = tested on: Hepa1c1c7 mouse hepatoma cells; format: cell-based; conditions: LPS 100 ng/mL, 6 h; n=3
E. coli ML35 = E. coli ML35 killing of HD5 with or without zinc determined by flow cytometry; format: cell-based; conditions: n=6; for bactericidal activity: oxidized and reduced forms of HD5, without zinc
[4] = tested on: released crypt components (mainly AMPs) of isolated mouse crypts; format: cell-based, mice; conditions: 10 μmol/L carbamyl choline, then 2 μmol/L TPEN for 30 min; n=6
In short: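 Crypts isolated from male WT mouse small intestine were treated with 10 μmol/L carbamyl choline to induce granule release. Released material was then exposed to 2 μmol/L TPEN for 30 min for zinc chelation, and its bactericidal activity was measured, n=6. Data are mean±SD.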

pepsin = format: in vitro ADME
mice = conditions: cited from earlier work
alcohol-fed mice = format: in vivo
[5] = overnight incubation of HD5red with or without zinc, nUHPLC-MS; format: physicochemical

Molecule: S=C(N=Nc1ccccc1)NNc1ccccc1 [Dithizone, dithizone]
- PC degranulation [1]: rapid PC degranulation
- crypt bacterial killing ([1]; n=6): impaired
- expression of Defa5 and Lyz1 ([1]; ileal mRNA, n=6): reduced

Molecule: lipopolysaccharide [LPS]
- hepatic Cxcl1 expression in AF mice in response to LPS ([2]; alcohol-fed mice): did not further alter
- hepatic Lcn2 in AF mice in response to LPS ([2]; alcohol-fed mice): only mildly upregulated
- hepatic Lcn2 and Cxcl1 in PF mice in response to LPS ([2]; pair-fed mice): dramatically upregulated
- Lcn2 and Cxcl1 expressions in Hepa1c1c7 hepatocytes [3]: directly stimulated

Molecule: [Zn] [Zinc, zinc]
- bacterial viability, zinc alone (E. coli ML35; zinc without HD5): did not affect bacterial viability

Molecule: c1ccc(CN(CCN(Cc2ccccn2)Cc2ccccn2)Cc2ccccn2)nc1 [TPEN, N,N,N′,N′-Tetrakis(2-pyridylmethyl)ethylenediamine]
- bacterial killing of released crypt components after zinc chelation [4]: impaired bacterial killing

B1: human α-defensin 5 (peptide, UniProt Q01523 20-94, looked up)
Defensin alpha 5: ESLQERADEATTQKQSGEDNQDLAISFAGNGLSALRTSGSQARATCYCRTGRCATRESLSGVCEISGRLYRLCCR
modifications: Defensin-5
- intact HD5 that bypassed gastric digestion (pepsin): 75%
- intestinal injury caused by alcohol and colitis (mice): attenuated
- Akkermensia sp. in mice (mice; without decreasing microbial diversity): increased
- intestinal structural changes (slight villous blunting), H&E staining (alcohol-fed mice; AF+HD5 group vs AF group (Fig. S11)): improved
- Verrucomicrobiaceae abundance in cecal contents (alcohol-fed mice; AF+HD5 mice, mean±SD, AF mice 2.03±0.69%, P<0.001, n=8): 20.39±5.29%
- plasma ALT levels (alcohol-fed mice; AF+HD5 vs AF, n=8): decreased
- A. muciniphila abundance, PCR analysis (alcohol-fed mice; cecal contents, AF+HD5 vs AF, n=4): significantly enriched
- expression of intestinal Il22 (alcohol-fed mice; ileal mRNA, AF+HD5 vs AF): notably augmented
- levels of inflammatory cytokines/chemokines, including Ip10, Tnfa, and Mip2 (alcohol-fed mice; ileal mRNA, AF+HD5 vs AF): lowered
- expression of ileal α-defensins, including Defa4, Defa20 and Defa21 (alcohol-fed mice; ileal mRNA, AF+HD5 vs AF, n=6): upregulated
- alcohol-impaired distribution of ZO-1 and claudin-1 (alcohol-fed mice; ileum, IF staining and Western blot, n=3): reversed
- alcohol-induced Lcn2 and Cxcl1 elevation, macrophage activation, and immune cell infiltration (alcohol-fed mice; liver, mRNA n=6, IHC/IF n=3): reduced
- plasma ethanol levels and protein levels of CYP2E1 and ALDH2 (alcohol-fed mice; mouse, in vivo): remained the same
- PAMP translocation, including endotoxemia and increased hepatic bacterial DNAs (alcohol-fed mice; plasma endotoxin, hepatic 16S rRNAs, n=8): effectively reversed
- antibacterial function of both forms of HD5 with zinc (E. coli ML35; HD5 oxidized and reduced forms, with zinc vs without): significantly improved
- bactericidal activity (E. coli ML35): effectively killed bacteria

B2: HD5red: reduced form of HD5 (peptide, UniProt Q01523 20-94, looked up)
Defensin alpha 5: B1 Defensin alpha 5
modifications: Defensin-5 reduced form
- redox state of HD5red after overnight incubation in the absence of zinc ([5]; no zinc): all became oxidized
- redox state of HD5red after overnight incubation with zinc ([5]; with zinc): a majority of HD5 remained in reduced forms
- bactericidal activity (E. coli ML35): more potent
